This passage reports MIC, Activity and IC50 results from ChEMBL document CHEMBL2385036, “Peptaibols, tetramic acid derivatives, isocoumarins, and sesquiterpenes from a Bionectria sp. (MSX 47401)” (J Nat Prod, 2013).

Structures are written as SMILES. In brackets after ≈: the same amount, converted by molar mass. Activity calls are given as the source filed them. No cut-off for these calls is given here.

One test deals with Aspergillus niger. Description: Antifungal activity against Aspergillus niger after 7 days by broth microdilution method. Format: functional. The following applies: 168 h. The gist of the method:
(§1)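 MIC by broth method: cultures diluted 10- to 100,000-fold in growth medium, with both undiluted cultures and the dilutions used as inocula; each measurement run in duplicate.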
A general note: In broth dilution the organism is exposed to a series of concentrations in liquid medium.

The next test has as its system Cryptococcus neoformans. Nature of the test: Antifungal activity against Cryptococcus neoformans after 7 days by broth microdilution method. In kind it is functional. The following applies: 168 h. The gist of the method: as §1
The subject of a further test is Candida albicans. Nature of the test: Antifungal activity against Candida albicans after 7 days by broth microdilution method. The following applies: 168 h. In kind it is functional. The gist of the method:
as §1

The subject of test [1] is Staphylococcus aureus. Nature of the test: Antimicrobial activity against methicillin-resistant Staphylococcus aureus GU 52300 after 7 days by broth microdilution method. Format: functional. The following applies: GU 52300, 168 h. The gist of the method:
(§2)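 MIC read-out; inocula were undiluted cultures plus cultures diluted 10- to 100,000-fold in growth medium. All measurements were run in duplicate.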

Test [2] concerns Staphylococcus aureus. Description: Antimicrobial activity against methicillin-resistant Staphylococcus aureus GU 53016 after 7 days by broth microdilution method. In kind it is functional. The following applies: GU 53016, 168 h. The gist of the method:
as §2

Test [3] relates to Staphylococcus aureus. Nature of the test: Antimicrobial activity against methicillin-resistant Staphylococcus aureus GU 36361 after 7 days by broth microdilution method. The following applies: GU 36361, 168 h. Format: functional. The gist of the method: as §2
The subject of test [4] is Staphylococcus aureus. Nature of the test: Antimicrobial activity against methicillin-resistant Staphylococcus aureus GU 34380 after 7 days by broth microdilution method. Format: functional. The following applies: GU 34380, 168 h. The gist of the method: as §2
In test [5] the test system is Staphylococcus aureus. Nature of the test: Antimicrobial activity against methicillin-resistant Staphylococcus aureus GU 34864 after 7 days by broth microdilution method. In kind it is functional. The following applies: GU 34864, 168 h. The gist of the method: as §2
In test [6] the test system is Staphylococcus aureus. Nature of the test: Antimicrobial activity against methicillin-resistant Staphylococcus aureus ATCC 43300 after 7 days by broth microdilution method. The following applies: ATCC 43300, 168 h. In kind it is functional. The gist of the method: as §2
Test [7] relates to Staphylococcus aureus. Description: Antimicrobial activity against methicillin-resistant Staphylococcus aureus DA 1 after 7 days by broth microdilution method. In kind it is functional. The following applies: DA 1, 168 h. The gist of the method: as §2
The test system of test [8] is Staphylococcus aureus. Nature of the test: Antimicrobial activity against Staphylococcus aureus ATCC 6538 after 7 days by broth microdilution method. In kind it is functional. The following applies: ATCC 6538, 168 h. The gist of the method: as §2
The next test relates to SF-268. Description: Cytotoxicity against human SF268 cells after 72 hrs by MTS assay. Format: functional, cell-based. The gist of the method:
(§3)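 Cell lines were MCF-7 human breast carcinoma (Karmanos Cancer Center), NCI-H460 human large cell lung carcinoma (ATCC HTB-177) and SF-268 human astrocytoma (NCI Developmental Therapeutics Program). The cytotoxicity protocol followed an earlier report.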
A general note: Tetrazolium dyes change colour on reduction, which living cells bring about.

In a further test the test system is MCF7. Description: Cytotoxicity against human MCF7 cells after 72 hrs by MTS assay. Format: functional, cell-based. The gist of the method:
as §3

Another test relates to NCI-H460. Description: Cytotoxicity against human NCI-H460 cells after 72 hrs by MTS assay. In kind it is functional, cell-based. The gist of the method: as §3

What is called MIC is the lowest concentration found to suppress growth. Low values mean inhibition by little substance, high ones a need for much substance. `CC1=CC[C@H]([C@](C)(O)CCC(O)C(C)(C)O)CC1` (some centres not stated): the MIC in the test with Aspergillus niger, in the test on Cryptococcus neoformans, against Candida albicans, against Staphylococcus aureus [1], with Staphylococcus aureus [2] and in the test on Staphylococcus aureus [3] was more than 118 µg/mL each time. Further, the MIC against Staphylococcus aureus [4], in the test with Staphylococcus aureus [5], against Staphylococcus aureus [6], in the test with Staphylococcus aureus [7] and against Staphylococcus aureus [8] was more than 118 µg/mL in each case.

For the compound `CC(CCCCCCCCC(=O)CCCCCCCCC[C@@H](O)CO[C@@H]1O[C@H](CO)[C@@H](O)[C@H](O)[C@H]1O)C(=O)C1=C(O)C(Cc2ccc(O)cc2)=NC1=O` (some centres not stated), the outcome in the test on SF-268, in the test on MCF7 and with NCI-H460 was inactive. Besides, the MIC in the test with Aspergillus niger was more than 55 µg/mL; against Cryptococcus neoformans, more than 55 µg/mL; against Candida albicans, more than 55 µg/mL; against Staphylococcus aureus [1] it was 28 µg/mL (≈ 37.4 µM); in the test with Staphylococcus aureus [2], 28 µg/mL (≈ 37.4 µM); with Staphylococcus aureus [3], 28 µg/mL (≈ 37.4 µM). The MIC in the test with Staphylococcus aureus [4], against Staphylococcus aureus [5], in the test with Staphylococcus aureus [6], against Staphylococcus aureus [7] and in the test on Staphylococcus aureus [8] was 14 µg/mL (≈ 18.7 µM) each time.

As for `CC[C@H](C)[C@@H](NC(=O)[C@@](C)(CC)NC(=O)[C@@H]1C[C@@H](O)CN1C(=O)[C@@](C)(CC)NC(=O)[C@@](C)(CC)NC(=O)C(C)(C)NC(=O)[C@@H]1C[C@@H](O)CN1C(=O)[C@@](C)(CC)NC(=O)[C@H](CC(C)C)NC(=O)[C@@H]1C[C@@H](O)CN1C(=O)[C@](C)(CC)NC(=O)[C@H](CC(C)C)NC(=O)[C@@H]1C[C@@H](O)CN1C(=O)C(C)(C)NC(C)=O)C(=O)O[C@@H]([C@H](O)[C@H](O)CO)[C@H](O)CO`, the minimum inhibitory concentration (MIC) against Aspergillus niger, in the test with Cryptococcus neoformans, against Candida albicans, with Staphylococcus aureus [1], against Staphylococcus aureus [2] and with Staphylococcus aureus [3] was more than 118 µg/mL each time. The MIC with Staphylococcus aureus [4], in the test on Staphylococcus aureus [5], in the test with Staphylococcus aureus [6], in the test on Staphylococcus aureus [7] and with Staphylococcus aureus [8] was more than 118 µg/mL in each case.

For orientation: IC50 means the concentration at which inhibition is half-maximal. With `CC(=O)c1coc(=O)c2c(O)cc(O)c(C)c12`, the IC50 in the test with SF-268 (SF-268, 72 h) is more than 10 µM; with MCF7 (MCF7, 72 h) it was more than 10 µM; in the test with NCI-H460 (NCI-H460, 72 h) it was more than 10 µM.

`C[C@@H]1[C@H](O)[C@@H](C)/C=C/C=C/C=C/C=C/C=C/C=C/C=C/[C@H](O[C@@H]2O[C@H](C)[C@@H](O)[C@H](N)[C@@H]2O)C[C@@H]2O[C@](O)(C[C@@H](O)C[C@@H](O)[C@H](O)CC[C@@H](O)C[C@@H](O)CC(=O)O[C@H]1C)C[C@H](O)[C@H]2C(=O)O` [AMPHOTERICIN B]: the MIC in the test with Aspergillus niger was 100 µg/mL (≈ 108 µM); with Cryptococcus neoformans it was 25 µg/mL (≈ 27.1 µM); against Candida albicans, 25 µg/mL (≈ 27.1 µM).

Take `CC[C@H](C)[C@@H](NC(=O)[C@@](C)(CC)NC(=O)[C@@H]1C[C@@H](O)CN1C(=O)C(C)(C)NC(=O)[C@@](C)(CC)NC(=O)C(C)(C)NC(=O)[C@@H]1C[C@@H](O)CN1C(=O)[C@@](C)(CC)NC(=O)[C@H](CC(C)C)NC(=O)[C@@H]1C[C@@H](O)CN1C(=O)[C@](C)(CC)NC(=O)[C@H](CC(C)C)NC(=O)[C@@H]1C[C@@H](O)CN1C(=O)C(C)(C)NC(C)=O)C(=O)O[C@@H]([C@H](O)[C@H](O)CO)[C@H](O)CO` [CLONOSTACHIN]: the minimum inhibitory concentration (MIC) in the test on Aspergillus niger, against Cryptococcus neoformans, with Candida albicans, in the test with Staphylococcus aureus [1], against Staphylococcus aureus [2] and against Staphylococcus aureus [3] was more than 118 µg/mL in each case. In addition, the MIC in the test with Staphylococcus aureus [4], with Staphylococcus aureus [5], against Staphylococcus aureus [6], against Staphylococcus aureus [7] and with Staphylococcus aureus [8] was more than 118 µg/mL each time.

On to `CN[C@H](CC(C)C)C(=O)N[C@H]1C(=O)N[C@@H](CC(N)=O)C(=O)N[C@H]2C(=O)N[C@H]3C(=O)N[C@H](C(=O)N[C@H](C(=O)O)c4cc(O)cc(O)c4-c4cc3ccc4O)[C@H](O)c3ccc(c(Cl)c3)Oc3cc2cc(c3O[C@@H]2O[C@H](CO)[C@@H](O)[C@H](O)[C@H]2O[C@H]2C[C@](C)(N)[C@H](O)[C@H](C)O2)Oc2ccc(cc2Cl)[C@H]1O` [VANCOMYCIN], for which the MIC was 0.38 µg/mL (≈ 0.262 µM) against Staphylococcus aureus [2]; 0.75 µg/mL (≈ 0.518 µM) against Staphylococcus aureus [3]; 0.38 µg/mL (≈ 0.262 µM) in the test on Staphylococcus aureus [5]; 0.25 µg/mL (≈ 0.173 µM) in the test with Staphylococcus aureus [6]; 0.25 µg/mL (≈ 0.173 µM) against Staphylococcus aureus [7]; 0.25 µg/mL (≈ 0.173 µM) against Staphylococcus aureus [8].

Consider `CC(CCCCCCCCC(=O)CCCCCCCCC[C@@H](O)CO)C(=O)C1=C(O)[C@H](Cc2ccc(O)cc2)NC1=O` (some centres not stated) [VIRGINEONE AGLYCONE], for which the outcome in the test with SF-268, in the test with MCF7 and in the test with NCI-H460 was inactive. The MIC was more than 88 µg/mL against Aspergillus niger; more than 88 µg/mL against Cryptococcus neoformans; more than 88 µg/mL against Candida albicans; 5.5 µg/mL (≈ 9.36 µM) with Staphylococcus aureus [1]; 2.8 µg/mL (≈ 4.76 µM) against Staphylococcus aureus [2]; 5.5 µg/mL (≈ 9.36 µM) in the test on Staphylococcus aureus [3]. In addition, the MIC in the test with Staphylococcus aureus [4], in the test on Staphylococcus aureus [5], in the test on Staphylococcus aureus [6], against Staphylococcus aureus [7] and in the test with Staphylococcus aureus [8] was 2.8 µg/mL (≈ 4.76 µM) in each case.

For the compound `CC(CCCCCCCCC(=O)CCCCCCCCCC(O)CO[C@@H]1O[C@H](CO)[C@@H](O)[C@H](O)[C@@H]1O)C(=O)C1=C(O)C(Cc2ccc(O)cc2)NC1=O` (some centres not stated) [VIRGINEONE], the result with SF-268, with MCF7 and in the test on NCI-H460 was inactive. For the same compound, the MIC was 14.4 µg/mL (≈ 19.2 µM) in the test with Aspergillus niger; 14.4 µg/mL (≈ 19.2 µM) in the test on Cryptococcus neoformans; 14.4 µg/mL (≈ 19.2 µM) against Candida albicans; 7.2 µg/mL (≈ 9.6 µM) with Staphylococcus aureus [1]; 7.2 µg/mL (≈ 9.6 µM) against Staphylococcus aureus [2]; 7.2 µg/mL (≈ 9.6 µM) with Staphylococcus aureus [3]. The MIC against Staphylococcus aureus [4], in the test with Staphylococcus aureus [5], in the test with Staphylococcus aureus [6], against Staphylococcus aureus [7] and in the test with Staphylococcus aureus [8] was 7.2 µg/mL (≈ 9.6 µM) each time.
